The values that follow come from ChEMBL document CHEMBL1649302, “New small-molecule inhibitor class targeting human immunodeficiency virus type 1 virion maturation” (Antimicrob Agents Chemother, 2009).

The subject of assay [1] is Human immunodeficiency virus 1. Description: Antiviral activity against HIV1 NL4-3 infected in HEK293 cells assessed as decrease in virus production at 2 times EC90 after 72 hrs by beta-galactosidase reporter gene assay. The assay is classed as functional. A general note: In a reporter assay the amount or activity of a reporter protein is the signal.
Assay [2] concerns Human immunodeficiency virus 1. Description: Antiviral activity against HIV1 NL4-3 infected in human HeLa cells assessed as decrease in single-cycle viral infection after 72 hrs by beta-galactosidase reporter gene assay. It is filed as functional, organism-based. The settings on record: Human immunodeficiency virus 1, NL4-3, HeLa. In short, it runs like this: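 HeLa CD4 LTR/beta-Gal cells (1 × 10⁴/well, DMEM + 10% FBS) were pre-dosed with half-log compound dilutions. They were infected at MOI 0.03 with single-cycle NL4-3 reporter virus made by cotransfecting HEK 293 cells with pNL4-3deltaEnv and an NL4-3 envelope vector. EC50 is from beta-gal reporter activity relative to infected untreated cells, across three experiments.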

Assay [3] relates to Human immunodeficiency virus 1. The assay is described as follows: Antiviral activity against wild type HIV1 infected in human HeLa cells assessed as decrease in viral infection after 72 hrs by beta-galactosidase reporter gene assay. It is filed as functional, organism-based. The conditions noted are these: Human immunodeficiency virus 1, HeLa. In short, it runs like this: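 HeLa CD4 LTR/β-Gal cells (1 × 10⁴/well, DMEM + 10% FBS) were pretreated with half-log compound dilutions. They were then infected at MOI 0.03 with single-cycle NL4-3 ΔEnv reporter virus pseudotyped with envelope from HEK 293 cotransfection. EC50 was the concentration halving β-galactosidase activity versus infected untreated cells. Values are mean ± SD or representative of three experiments.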

The subject of assay [4] is Human immunodeficiency virus 1. The assay is described as follows: Antiviral activity against HIV1 harboring capsid I201V mutant protein infected in human HeLa cells assessed as decrease in viral infection after 72 hrs by beta-galactosidase reporter gene assay. The assay is classed as functional, organism-based. The conditions noted are these: Human immunodeficiency virus 1, HeLa.

The subject of assay [5] is Human immunodeficiency virus 1. The assay is described as follows: Selectivity ratio of EC50 for HIV1 harboring spacer peptide A1V mutant protein infected in human HeLa cells to EC50 for wild type HIV1 infected in human HeLa cells. It is filed as functional. In short, it runs like this: (§1)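 MT-2 cells were infected for 2 h with wild-type NL4-3 or recombinant NL4-3 carrying CA I201V or SP1 A1V. They were then cocultured with HeLa CD4 LTR/beta-Gal indicator cells in serially diluted compound. Beta-gal reporter was read after 4 days. EC50s are means ± SD of 3–6 experiments. Fold change is mutant EC50 divided by wild-type EC50.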

For assay [6], the system named is Human immunodeficiency virus 1. The assay is described as follows: Selectivity ratio of EC50 for HIV1 harboring capsid I201V mutant protein infected in human HeLa cells to EC50 for wild type HIV1 infected in human HeLa cells. The assay is classed as functional. In short, it runs like this: as §1
For assay [7], the system named is Human immunodeficiency virus 1. Description: Antiviral activity against HIV1 harboring spacer peptide A1V mutant protein infected in human HeLa cells assessed as decrease in viral infection after […] by beta-galactosidase reporter gene assay. The assay is classed as functional, organism-based. The conditions noted are these: Human immunodeficiency virus 1, HeLa. In short, it runs like this: as §1

In the case of `Cc1c(O)cccc1C(=O)N[C@@H](CSc1ccccc1)[C@H](O)CN1C[C@H]2CCCC[C@H]2C[C@H]1C(=O)NC(C)(C)C` [NELFINAVIR], the “inhibition (INH)” value in assay [1] came to 76%. The EC50 in assay [2] was over 1000 nM; in assay [3], 16 nM; in assay [4] it was 13 nM; in assay [7], 38 nM. Moreover, the “Ratio EC50” value in assay [5] is 2; in assay [6] it was 1.

`O=C1Nc2ccc(Cl)cc2[C@@](C#CC2CC2)(C(F)(F)F)O1` [EFAVIRENZ]: the “inhibition (INH)” value in assay [1] amounted to 24%. Also, the EC50 stood at 0.6 nM in assay [4] and 1 nM in assay [7].

For the compound `C=C(C)[C@@H]1CC[C@]2(C(=O)O)CC[C@]3(C)[C@H](CC[C@@H]4[C@@]5(C)CC[C@H](OC(=O)CC(C)(C)C(=O)O)C(C)(C)[C@@H]5CC[C@]43C)[C@@H]12` [BEVIRIMAT], the EC50 was 9 nM in assay [3], 290 nM in assay [4] and over 1000 nM in assay [7]. Besides, the “Ratio EC50” value was over 111 in assay [5] and 32 in assay [6].

In general, EC50 refers to the midpoint of the concentration-response curve.
